Screening data deposited in PubChem BioAssay by several laboratories.
V-ATPase pHluor = regulators of yeast V-ATPase proton pumping, primary screen, pHLuorin cytosolic pH fluorescence. hit rate 0.37% among 350,000. response, % at 10 µM. S. cerevisiae; in the data active = response mostly above about 7.3%, no sharp cut-off; inactive = mostly below about 5.4%; also: actives read high
Rce1 inh = yeast Rce1p protease inhibitors, primary screen, biochemical, fluorescence, cell-free homogeneous | yeast membranes, quenched prenylated peptide cleavage fluorescence | CAAX prenyl protease 2 (Saccharomyces cerevisiae (strain ATCC 204508 / S288c)), Q03530 | AID 2563, 2010 | calls only | hit rate 0.27% among 290,000;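 active = fall in fluorescence gain of 50% or more versus controls, with final raw signal at or below 3038400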
Target sequence (Q03530 whole entry, looked up): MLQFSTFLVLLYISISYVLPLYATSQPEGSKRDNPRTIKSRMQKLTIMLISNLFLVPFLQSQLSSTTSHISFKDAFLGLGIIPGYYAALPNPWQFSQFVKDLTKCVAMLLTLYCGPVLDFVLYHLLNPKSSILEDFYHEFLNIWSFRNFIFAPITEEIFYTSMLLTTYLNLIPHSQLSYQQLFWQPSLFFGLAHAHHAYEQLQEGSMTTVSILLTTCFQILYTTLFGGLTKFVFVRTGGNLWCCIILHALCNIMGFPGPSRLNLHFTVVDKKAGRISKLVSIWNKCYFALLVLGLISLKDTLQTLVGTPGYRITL
KLK7 zymogen act = proKLK7 zymogen activators, primary screen, biochemical, fluorescence intensity | Kallikrein-7 (Homo sapiens), P49862 | purified proKLK7, EDANS-DABCYL substrate fluorescence; 100% is mature enzyme control, 0% vehicle | activation, % at 7 µM | hit rate 0.9% among 370,000 | AID 652039, 2013;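 active = activation above the mean of all tested compounds plus 3 SD, computed per campaign excluding outliers beyond control limits, cut at about 13% in these data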
Target sequence (P49862 whole entry, looked up): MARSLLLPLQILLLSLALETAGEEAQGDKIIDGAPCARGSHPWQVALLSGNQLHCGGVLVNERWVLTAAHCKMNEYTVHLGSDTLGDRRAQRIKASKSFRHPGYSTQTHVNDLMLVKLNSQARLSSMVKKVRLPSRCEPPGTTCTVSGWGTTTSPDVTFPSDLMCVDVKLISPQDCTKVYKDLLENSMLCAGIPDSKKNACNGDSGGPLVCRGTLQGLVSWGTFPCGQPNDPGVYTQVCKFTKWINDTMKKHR
CR mimetic SO = reduction of superoxide in aged yeast, primary screen, HTS | superoxide response (% of plate mean), % at 10 µM | S. cerevisiae aged cells, superoxide DHE fluorescence; hits give low values | hit rate 0.18% among 330,000 | AID 2690, 2010;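 active = superoxide response under a set limit, about three screen SD below normal, cut at about 65% in these data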;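 also: yeast aged for seven days with compound at 30 °C before DHE staining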
T cell modulator = modulators of CD8 T cell-vesicle binding, primary screen, mouse 2C CD8+ T cells, flow cytometry; 2C CD8+ T cell-vesicle binding; hits give low values; response (vesicle binding), % at 7 µM; hit rate 0.068% among 330,000;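 active = response, share of CD8 T cells binding vesicles, and their 90th percentile fluorescence all below set limits, cut at about 80% in these data, passing the limit was not always enough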;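 also: values below 100% mean blocked vesicle binding to the CD8+ T cells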
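incubation = binding step 1.5 h, 37 °C, antibody labelling 20 min, ice | test system = 2C mouse CD8+ T cells | read-out basis = percent CD8+ FL2 mean versus row control | controls = Peptide-free naked vesicles (low) and QL9 vesicles with 0.7% DMSO vehicle (high) | detection = flow cytometry of vesicle-bound cells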
MIN6 prolif = inducers of MIN6 beta-cell proliferation, primary screen, ATP luminescence, uHTS; MIN6 cells proliferation, ATPlite luminescence, 48 h; cells starved in 0.2% serum; 100% = growth in 10% serum; proliferation, % at 10 µM; hit rate 0.29% among 330,000;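 active = compounds whose signal lies at least 3.5 SD above the mean of all wells on their plate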
A number is an active result. Hits are enriched below; roughly 1.9% of the tested compounds scored in any of these assays.

O=C(Nc1ccccc1N1CCOCC1)C1CCN(S(=O)(=O)c2ccc(F)cc2)CC1 was read as V-ATPase pHluor inactive, Rce1 inh active, KLK7 zymogen act inactive, CR mimetic SO inactive, T cell modulator inactive and MIN6 prolif inactive.
For Cc1cc(C)c(NC(=O)COc2cccnc2[N+](=O)[O-])c(C)c1 the results were V-ATPase pHluor inactive, KLK7 zymogen act inactive, CR mimetic SO inactive, T cell modulator inactive and MIN6 prolif inactive.
`CCOCCCNC(=O)c1cc2c(-c3ccc(Cl)cc3)nn(C)c2s1` gave V-ATPase pHluor inactive, Rce1 inh inactive, KLK7 zymogen act inactive, CR mimetic SO inactive, T cell modulator inactive and MIN6 prolif inactive.
`C=CCNC(=O)c1cc2c(=O)n3cc(C)ccc3nc2nc1NCC1CCCO1` (configuration not stated) gave Rce1 inh active, CR mimetic SO inactive, T cell modulator inactive and MIN6 prolif inactive.
Screening Cc1onc(-c2ccccc2)c1C(=O)NC1CCC(C)CC1 (configuration not stated) returned V-ATPase pHluor inactive, KLK7 zymogen act inactive, CR mimetic SO inactive, T cell modulator inactive and MIN6 prolif inactive.
For CC1CCN(C(=O)C2CCN(S(=O)(=O)c3ccc(-n4cnnn4)cc3)CC2)CC1 the results were V-ATPase pHluor inactive, Rce1 inh active, KLK7 zymogen act inactive, CR mimetic SO inactive, T cell modulator inactive and MIN6 prolif inactive.
For C=CCN1C(=O)[C@@H](CC(=O)N2CCSCC2)[C@]2(C(=O)OC)CCCCC=C12 the results were KLK7 zymogen act inactive.
Screening C[C@H](NC(=O)[C@@H]1CCCN1C(=O)[C@@H]1CCCN1C(=O)c1ccc(Cl)cc1)c1ccccc1 returned KLK7 zymogen act inactive.
For CS(=O)(=O)Nc1ccc2c(c1)nc1n2CCOC1 the results were V-ATPase pHluor 20, Rce1 inh inactive, KLK7 zymogen act inactive, CR mimetic SO inactive, T cell modulator inactive and MIN6 prolif inactive.
`CC(=O)c1csc(-c2cccc(-c3nc4ccc(Cl)cn4c3NC3CCCCC3)c2)c1` gave V-ATPase pHluor inactive, Rce1 inh inactive, KLK7 zymogen act inactive, CR mimetic SO inactive, T cell modulator 0.0 and MIN6 prolif inactive.
COc1ccc(-c2cc(C(=O)N=Nc3c(O)[nH]c4ccccc34)[nH]n2)cc1 was read as KLK7 zymogen act inactive.
For CCc1ccccc1-n1ncc(C(=O)Nc2ccc(OC)cc2)c1C the results were V-ATPase pHluor inactive and KLK7 zymogen act inactive.
`CCCCN(CC)CCNC(=O)c1cc2c(-c3ccc(Cl)cc3)nn(C)c2s1` gave V-ATPase pHluor inactive, Rce1 inh active, KLK7 zymogen act inactive, CR mimetic SO inactive, T cell modulator inactive and MIN6 prolif inactive.
Cc1cccc(C)c1NC(=O)C1(C)CN(S(C)(=O)=O)CC(=O)N1CCOc1ccccc1 (configuration not stated) was read as KLK7 zymogen act inactive.
For CCC1(c2ccccc2)C(=O)N(C(=O)OC(C)(C)C)N1C(=O)OC(C)(C)C (configuration not stated) the results were V-ATPase pHluor inactive, Rce1 inh inactive, KLK7 zymogen act inactive and MIN6 prolif inactive.
O=C(Nc1ncccc1O)c1ccc(Oc2ccccc2)cc1 was read as V-ATPase pHluor inactive, Rce1 inh inactive, KLK7 zymogen act inactive, CR mimetic SO inactive, T cell modulator inactive and MIN6 prolif inactive.
Screening O=C(O)c1ccc(CN(c2ccccn2)S(=O)(=O)c2ccccc2)cc1 returned V-ATPase pHluor inactive, Rce1 inh active, KLK7 zymogen act inactive, CR mimetic SO inactive, T cell modulator inactive and MIN6 prolif inactive.
Screening O=C(CN1CCC(NC(=O)c2ccc(Br)cc2)CC1)NCc1cccs1 returned V-ATPase pHluor inactive, Rce1 inh active, KLK7 zymogen act inactive, CR mimetic SO inactive, T cell modulator inactive and MIN6 prolif inactive.
`CC(C)N1CCN(Cc2ccc(Oc3ncccn3)cc2)CC1CCO` (configuration not stated) gave V-ATPase pHluor inactive, Rce1 inh active, KLK7 zymogen act inactive, CR mimetic SO inactive, T cell modulator inactive and MIN6 prolif inactive.
Screening Fc1cccc(-c2cc3nc(-c4ccccc4)cc(N4CCC5(CC4)OCCO5)n3n2)c1 returned V-ATPase pHluor inactive, Rce1 inh active, KLK7 zymogen act inactive, CR mimetic SO inactive, T cell modulator inactive and MIN6 prolif inactive.
For N/C(Cc1ccc([N+](=O)[O-])cc1)=N\OC(=O)c1ccc2ccccc2c1 the results were V-ATPase pHluor inactive, Rce1 inh active, KLK7 zymogen act inactive, CR mimetic SO inactive, T cell modulator inactive and MIN6 prolif inactive.
CCn1c2ccccc2c2cc(NC(=O)C(C)OC(=O)c3ccc(NC(=O)CC#N)cc3)ccc21 (configuration not stated) was read as V-ATPase pHluor inactive, KLK7 zymogen act inactive, CR mimetic SO inactive, T cell modulator inactive and MIN6 prolif inactive.
For CNc1nnc(-c2ccc(N(C)C)cc2)s1 the results were V-ATPase pHluor inactive, KLK7 zymogen act 40, CR mimetic SO inactive, T cell modulator inactive and MIN6 prolif inactive.
For CC(C)C(=O)Nc1cccc(-c2nc3ncccc3o2)c1 the results were V-ATPase pHluor inactive, Rce1 inh inactive, KLK7 zymogen act inactive, CR mimetic SO inactive, T cell modulator inactive and MIN6 prolif inactive.
`COc1ccc(CC(=O)Oc2ccc(C(C)C)cc2)cc1S(=O)(=O)N1CCOCC1` gave V-ATPase pHluor 25, Rce1 inh inactive, KLK7 zymogen act inactive, CR mimetic SO inactive, T cell modulator inactive and MIN6 prolif inactive.
CCN1CCN(c2ccc(NC(=O)c3cccc(OCc4ccccc4)c3)cc2)CC1 was read as V-ATPase pHluor inactive, Rce1 inh active, KLK7 zymogen act inactive, CR mimetic SO inactive, T cell modulator inactive and MIN6 prolif inactive.
CSCC[C@H](NC(=O)N1CCn2c1nc1ccccc12)C(=O)N1CCCCC1 was read as V-ATPase pHluor inactive, Rce1 inh inactive, KLK7 zymogen act inactive, CR mimetic SO inactive, T cell modulator inactive and MIN6 prolif inactive.
Screening O=C(NCCc1c[nH]c2ccccc12)OCCSS(=O)(=O)O returned V-ATPase pHluor inactive, Rce1 inh active, KLK7 zymogen act inactive, CR mimetic SO inactive, T cell modulator inactive and MIN6 prolif inactive.
Screening CC(C1CC1)N(Cc1ccccc1)C(=S)Nc1ccccc1Cl (configuration not stated) returned V-ATPase pHluor inactive, Rce1 inh inactive, KLK7 zymogen act inactive, CR mimetic SO inactive, T cell modulator inactive and MIN6 prolif inactive.
COc1cc(/C=C/C(=O)OCC(=O)NCCN2C(=O)CSC2=O)ccc1OC(F)F was read as V-ATPase pHluor inactive, Rce1 inh inactive, KLK7 zymogen act inactive, CR mimetic SO inactive, T cell modulator inactive and MIN6 prolif inactive.
Screening COCCCNC(=O)c1cc2c(-c3cccc(OC)c3)nn(C)c2s1 returned V-ATPase pHluor inactive, Rce1 inh active, KLK7 zymogen act inactive, CR mimetic SO inactive, T cell modulator inactive and MIN6 prolif inactive.
